Our source for the Ki and Activity values is ChEMBL document CHEMBL2034815, “Synthesis and evaluation of N(1)-alkylindole-3-ylalkylammonium compounds as nicotinic acetylcholine receptor ligands” (Bioorg Med Chem, 2012).

Assay [1] can be described thus: Displacement of [3H]epibatidine from alpha3beta4* nAChR in calf adrenal P1 membrane after 90 mins by liquid scintillation counting. It counts as cell membranes, Bos taurus. A digest of the protocol: (§1)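 Rat forebrain P2, calf adrenal P1 or Torpedo californica electroplax P1 membranes (60 µg protein) with 0.5 nM (±)-[3H]epibatidine in HEPES-salt solution (15 mM HEPES, 120 mM NaCl, 5.4 mM KCl, 0.8 mM MgCl2, 1.8 mM CaCl2) at 22 °C. Run in duplicate. Nonspecific binding defined with 300 µM (−)-nicotine. Filtered on PEI-soaked GF/B filters. Ki derived from IC50 by Cheng-Prusoff, Kd 10 pM.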
A general note: Loss of bound radioactivity is the signal in a displacement assay; it reports binding, not function.

The nature of assay [2]: Displacement of [3H]epibatidine from alpha4beta2* nAChR in Sprague-Dawley rat brain P2 membrane after 90 mins by liquid scintillation counting. In kind it is tissue-based. Put shortly:
as §1

The nature of assay [3]: Displacement of [3H]MLA from alpha7* nAChR in Sprague-Dawley rat brain P2 membrane after 180 mins by liquid scintillation counting.
Assay [4] can be described thus: Displacement of [3H]epibatidine from (alpha1)2beta1gammadelta nAChR in electric ray electroplax P1 membrane after 90 mins by liquid scintillation counting. On the set-up: species or system Tetronarce californica. A digest of the protocol:
as §1

Assay [5] in a line: Displacement of [3H]MLA from alpha7* nAChR in rat brain membrane. It counts as cell membranes. Put shortly:
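Rat brain crude P2 membranes in HEPES-salt solution (15 mM HEPES, 120 mM NaCl, 5.4 mM KCl, 0.8 mM MgCl2, 1.8 mM CaCl2), 22 °C, duplicates. [3H]MLA 2 nM final, 180 min; nonspecific binding with 1 µM MLA. GF/B filtration (1% PEI presoaked), scintillation counting. Nonlinear regression IC50; Ki by Cheng-Prusoff with Kd = 1 nM.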

The species named for assay [6] is Rattus norvegicus. The experiment in a line: Displacement of [3H]epibatidine from alpha4beta2* nAChR in Sprague-Dawley rat brain P2 membrane up to 50 uM after 90 mins by liquid scintillation counting. In kind it is tissue-based.

Structures are written as SMILES. Activity calls are given as the source filed them. The calls are words filed in the database; no cut-off is given here.

As for `CCCCCCCCCCCCn1cc(CCCN(C)C)c2ccccc21`, the Ki in assay [1], in assay [2] and in assay [3] was above 10 µM throughout.
As to `CN1CCC[C@H]1c1cccnc1` [NICOTINE], the values for the Ki in assay [1], in assay [2] and in assay [3] were 0.0753 µM, 0.00085 µM and 0.129 µM, respectively.
In the same order, the values of `CCCCCCCCn1cc(CCC[N+](C)(C)C)c2ccccc21` are above 10 µM, 0.243 µM and above 1 µM.
As for `CCCCCCCCn1cc(CCCN(C)C)c2ccccc21`, the Ki in assay [1] and in assay [2] was above 10 µM in each case.
Regarding `CN(C)CCc1cn(C)c2ccccc12`, the Ki was 3.68 µM in assay [1] and above 10 µM in assay [2].
In the same order, the values of `CCCCCCCCCCn1cc(CCN(C)C)c2ccccc21` are above 10 µM and above 10 µM.
On to `Cn1cc(CC[N+](C)(C)C)c2ccccc21`, for which the Ki in assay [1] was 2.01 µM; in assay [2] it was above 10 µM; in assay [4], above 10 µM; in assay [3], above 10 µM.
For `CCCCCCCCCCn1cc(CN(C)C)c2ccccc21`, the Ki in assay [1], in assay [2] and in assay [3] was above 10 µM each time.
On to `C=CCn1cc(CCN(C)C)c2ccccc21`, for which the Ki was 2.85 µM in assay [1], above 10 µM in assay [2] and above 10 µM in assay [3].
Turning to `CCCCCCCCCCCCn1cc(CN(C)C)c2ccccc21`, the Ki in assay [1], in assay [2] and in assay [3] was above 10 µM each time.
With `CCCCCCCCn1cc(CN(C)C)c2ccccc21`, the Ki in assay [1], in assay [2] and in assay [3] was above 10 µM in each case.
Take `CCCCCCCCCCn1cc(C[N+](C)(C)C)c2ccccc21`: the Ki in assay [1], in assay [2] and in assay [3] was above 10 µM throughout.
With `CCCCCCCCn1cc(C[N+](C)(C)C)c2ccccc21`, the figures for the Ki in assay [1], in assay [2] and in assay [3] were 3.4 µM, 0.706 µM and above 5 µM, respectively.
`CNCCc1cn(CC=C(C)C)c2cc(Br)ccc12` [DEFORMYLFLUSTRABROMINE B]: the Ki in assay [1] was above 10 µM; in assay [5] it was 17 µM; in assay [2], above 10 µM. In addition, the outcome in assay [6] was inactive.
For `CCCCCCCCn1cc(CCN(C)C)c2ccccc21`, the Ki in assay [1], in assay [2], in assay [4] and in assay [3] was above 10 µM each time.
Turning to `CNCCc1cn(C)c2ccccc12`, the Ki in assay [1] and in assay [2] was above 10 µM throughout.
Take `C=CCn1cc(CCNC)c2ccccc21`: the Ki in assay [1] and in assay [2] was above 10 µM throughout.
Take `CC(C)=CCn1cc(CCN(C)C)c2ccccc21`: the values for the Ki in assay [1], in assay [2] and in assay [3] were 1.82 µM, above 10 µM and above 10 µM, respectively.
For `C=CCn1cc(CC[N+](C)(C)C)c2ccccc21`, the Ki in assay [1] is 0.365 µM; in assay [2], 0.517 µM; in assay [4], above 10 µM; in assay [3] it was 6.8 µM.
For `CC(C)=CCn1cc(CC[N+]2(C)CCCC2)c2ccccc21`, the inhibitory constant (Ki) in assay [2] is above 10 µM.
On to `CC(C)=CCn1cc(CN(C)C)c2ccccc21`, for which the Ki in assay [1] and in assay [2] was above 10 µM in each case.
Turning to `CC(C)=CCn1cc(CC[N+](C)(C)C)c2ccccc21`, the Ki in assay [1] is 0.0939 µM; in assay [2], 0.136 µM; in assay [4], 2.36 µM; in assay [3], 0.862 µM.
Consider `CC(C)=CCn1cc(CN(C)C)c2ccc(Br)cc21`, for which the Ki is above 10 µM in assay [1] and 1.38 µM in assay [2].
Consider `CC(C)=CCn1cc(CC[N+](C)(C)C)c2ccc(Br)cc21`, for which the Ki is 5.33 µM in assay [1], 0.412 µM in assay [2], above 10 µM in assay [4] and 1.53 µM in assay [3].
For the compound `CCCCCCCCn1c(C[N+](C)(C)C)cc2ccccc21`, the Ki in assay [1], in assay [2] and in assay [3] was above 10 µM each time.
As to `CCCCCCCCCCCCn1cc(CCC[N+](C)(C)C)c2ccccc21`, the Ki in assay [1], in assay [2] and in assay [3] was above 10 µM in each case.
As for `CC(C)=CCn1cc(C[N+](C)(C)C)c2ccc(Br)cc21`, the Ki in assay [1] was above 1 µM; in assay [2] it was 0.203 µM; in assay [3] it was above 1 µM.
With `CCCCCCCCCCCCn1cc(CC[N+](C)(C)C)c2ccccc21`, the Ki in assay [1] and in assay [2] was above 10 µM throughout.
For the compound `CCCCCCCCCCn1cc(CCC[N+](C)(C)C)c2ccccc21`, the Ki in assay [1], in assay [2] and in assay [3] was above 10 µM throughout.
`CCCCCCCCn1cc(CC[N+](C)(C)C)c2ccccc21`: the Ki in assay [1] was above 10 µM; in assay [2], 0.527 µM.
For the compound `CC(C)=CCn1cc(C[N+](C)(C)C)c2ccccc21`, the Ki is above 10 µM in assay [1], 0.435 µM in assay [2] and above 10 µM in assay [3].
As to `CCCCCCCCCCCCn1cc(C[N+](C)(C)C)c2ccccc21`, the Ki in assay [1], in assay [2] and in assay [3] was above 10 µM in each case.
As for `CCCCCCCCCCCCn1cc(CCN(C)C)c2ccccc21`, the Ki in assay [1] and in assay [2] was above 10 µM each time.
`CCCCCCCCn1c(CN(C)C)cc2ccccc21`: the Ki in assay [1], in assay [2] and in assay [3] was above 10 µM throughout.
Turning to `CCCCCCCCCCn1cc(CC[N+](C)(C)C)c2ccccc21`, the Ki in assay [1] and in assay [2] was above 10 µM throughout.
Consider `CNCCc1cn(CC=C(C)C)c2ccccc12`, for which the Ki in assay [1], in assay [2] and in assay [3] was above 10 µM in each case.
Turning to `CCCCCCCCCCn1cc(CCCN(C)C)c2ccccc21`, the Ki in assay [1], in assay [2] and in assay [3] was above 10 µM each time.

By Ki is commonly meant the equilibrium dissociation constant of an inhibitor or competing ligand from its target.
